In one data set the test system is HOP-62. The data set is described as follows: Antiproliferative activity against human HOP-62 cells assessed as cell growth inhibition. In kind it is functional. The gist of the method:
(§1)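 Cell lines screened for growth inhibition and GI₅₀ derived. Each value is the mean of 3 independent experiments.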

The nature of data set [1]: Cytotoxicity against hepatocytes (unknown origin) assessed as cell growth by MTT assay relative to control. In kind it is cell-based, Hepatocyte. Also on record: concentration or dose not given beside the values. On the technique in general: Tetrazolium assays rely on reduction of a dye to a coloured formazan, in cell work by metabolically active cells.
A further data set has as its system PC-3. The data set is described as follows: Antiproliferative activity against human PC-3 cells assessed as cell growth inhibition. The data set is classed as functional. The gist of the method:
as §1

The test system of data set [2] is K562. Put plainly: Antiproliferative activity against human K562 cells assessed as cell growth inhibition. In kind it is functional. The gist of the method: as §1
Data set [3] is described as follows: Antiproliferative activity against human GURAV cells assessed as cell growth inhibition. In kind it is functional. The gist of the method:
as §1

In another data set the test system is KB. Put plainly: Antiproliferative activity against human KB cells assessed as cell growth inhibition. The data set is classed as functional. The gist of the method: as §1
The test system of the next data set is MCF7. Put plainly: Antiproliferative activity against human MCF7 cells assessed as cell growth inhibition. The data set is classed as functional. The gist of the method:
as §1

The subject of the next data set is HL-60. The data set is described as follows: Antiproliferative activity against human HL-60 cells assessed as cell growth inhibition. In kind it is functional. The gist of the method: as §1
For the next data set, the system named is MOLT-4. Put plainly: Antiproliferative activity against human MOLT-4 cells assessed as cell growth inhibition. The data set is classed as functional. The gist of the method:
as §1

The test system of another data set is Jurkat. Put plainly: Antiproliferative activity against human Jurkat cells assessed as cell growth inhibition. The data set is classed as functional. The gist of the method: as §1
The next data set relates to U-937. The data set is described as follows: Antiproliferative activity against human U-937 cells assessed as cell growth inhibition. In kind it is functional. The gist of the method:
as §1

Data set [4] relates to K562. The data set is described as follows: Anticancer activity against human K562 cells assessed as cell growth inhibition at 1 uM by MTT assay relative to control. The data set is classed as functional. The note with it: read-out: GI. The gist of the method:
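K562 cells given imatinib 1 µM or test compound 1 µM alone, or imatinib 1 µM plus test compound 1 µM. Proliferation read by MTT assay and expressed as % inhibition.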

The subject of a further data set is NCI-H226. The data set is described as follows: Antiproliferative activity against human NCI-H226 cells assessed as cell growth inhibition. In kind it is functional. The gist of the method:
as §1

The subject of another data set is A549. Put plainly: Antiproliferative activity against human A549 cells assessed as cell growth inhibition. The data set is classed as functional. The gist of the method: as §1

The term GI50 denotes the concentration at which growth is held to half of that of the control. As usually defined, the viability is the share of living cells, or the viability signal relative to a control.

Regarding `O=C(COc1ccc(/C=C2\SC(=O)NC2=O)cc1)Nc1ccc(Br)cc1`, the GI50 with HOP-62 amounted to 45.4 µM; with PC-3, 86.6 µM; in the data set on K562 [2], 23.4 µM; in [3] it was 54.4 µM; with KB it was 32.1 µM; in the data set on MCF7 it was 55.1 µM. For the same compound, the viability in data set [1] was greater than 70%.
Turning to `O=C(COc1ccc(/C=C2\SC(=O)NC2=O)cc1)Nc1ccc(Cl)cc1`, the GI50 with HL-60 is 52.4 µM; with MOLT-4 it was 42.7 µM; in the data set on HOP-62, 36.1 µM; with PC-3, 83.4 µM; with Jurkat, greater than 100 µM; with K562 [2], 7.4 µM. In addition, the GI50 in data set [3] was 35.6 µM; with KB, 50.3 µM; with MCF7, 51.1 µM; with U-937 it was 46.3 µM. In addition, the viability in [1] is greater than 70%.
For the compound `COc1cccc2c1C(=O)c1c(O)c3c(c(O)c1C2=O)C[C@@](O)(C(=O)CO)C[C@@H]3O[C@H]1C[C@H](N)[C@H](O)[C@H](C)O1` [DOXORUBICIN], the GI50 (with HOP-62; with PC-3; in the data set on K562 [2]; in [3]; with KB; in the data set on MCF7) was less than 0.1 µM each time.
As for `O=C(COc1ccc(/C=C2\SC(=O)NC2=O)cc1)Nc1c(Cl)cccc1Cl`, the GI50 in the data set with HL-60 was 97.6 µM; in the data set on MOLT-4 it was greater than 100 µM; with HOP-62, greater than 100 µM; in the data set on PC-3, greater than 100 µM; in the data set on Jurkat it was 21.9 µM; in the data set on K562 [2], 6.7 µM. Further, the GI50 in data set [3] was 56.8 µM; with KB, greater than 100 µM; in the data set with MCF7, 61.7 µM; with U-937, 60 µM. Besides, the viability in data set [1] was greater than 70%.
In the case of `O=C(COc1ccc(/C=C2\SC(=O)NC2=O)cc1)Nc1ccccn1`, the viability in data set [1] is greater than 70%.
With `Cc1c(NC(=O)COc2ccc(/C=C3\SC(=O)NC3=O)cc2)c(=O)n(-c2ccccc2)n1C`, the viability in data set [1] is greater than 70%.
On to `Cc1ccc(NC(=O)c2ccc(CN3CCN(C)CC3)cc2)cc1Nc1nccc(-c2cccnc2)n1` [IMATINIB], for which the inhibition of growth at 1 µM with K562 [4] amounted to 71%.
Regarding `O=C1NC(=O)/C(=C/c2ccc(OCC(=O)N3C(=O)c4ccccc4S3(=O)=O)cc2)S1`, the viability in data set [1] was greater than 70%.
Regarding `O=C(COc1ccc(/C=C2\SC(=O)NC2=O)cc1)Nc1cccc([N+](=O)[O-])c1`, the GI50 was greater than 100 µM in the data set on HOP-62; greater than 100 µM in the data set on PC-3; 20.5 µM in the data set with K562 [2]; 71.5 µM in data set [3]; greater than 100 µM in the data set on KB; 58.5 µM in the data set with MCF7. Besides, the viability in data set [1] is greater than 70%.
As for `Cc1cc(NC(=O)COc2ccc(/C=C3\SC(=O)NC3=O)cc2)no1`, the viability in data set [1] is greater than 70%.
As for `Cc1cc(Br)ccc1NC(=O)COc1ccc(/C=C2\SC(=O)NC2=O)cc1`, the GI50 is greater than 100 µM in the data set on HOP-62; greater than 100 µM in the data set with PC-3; 20.7 µM with K562 [2]; 69.7 µM in data set [3]; greater than 100 µM in the data set with KB; 66.8 µM in the data set with MCF7. Besides, in data set [1], the viability is greater than 70%.
For `Cc1cccc(NC(=O)COc2ccc(/C=C3\SC(=O)NC3=O)cc2)n1`, the GI50 with HOP-62 was determined as 81.4 µM; with PC-3 it was 58.3 µM; in the data set with K562 [2] it was 10.7 µM; in data set [3], 60.9 µM; with KB, 75 µM; with MCF7, 28.3 µM. Besides, the viability in data set [1] is greater than 70%.
As for `O=C(COc1ccc(/C=C2\SC(=O)NC2=O)cc1)Nc1nc2ccccc2s1`, the figures for the GI50 in the data set on NCI-H226 and with A549 were 26.5 µM and 46.9 µM, respectively. In addition, in data set [1], the viability was greater than 70%.
For `CCCCC1=NC2(CCCC2)C(=O)N1NC(=O)COc1ccc(/C=C2\SC(=O)NC2=O)cc1`, the viability in data set [1] is greater than 70%.
As for `O=C(COc1ccc(/C=C2\SC(=O)NC2=O)cc1)Nc1ccccc1`, the GI50 in the data set with HOP-62 was greater than 100 µM; with PC-3 it was greater than 100 µM; in the data set on K562 [2], 17.6 µM; in [3], 57 µM; in the data set on KB it was greater than 100 µM; in the data set with MCF7, 74.5 µM. Further, in data set [1], the viability was greater than 70%.
As for `O=C(COc1ccc(/C=C2\SC(=O)NC2=O)cc1)Nc1ncc([N+](=O)[O-])s1`, the viability in data set [1] was greater than 70%.
Take `Cc1cnc(NC(=O)COc2ccc(/C=C3\SC(=O)NC3=O)cc2)s1`: the GI50 in the data set with NCI-H226 is 57.8 µM; with A549 it was 88.7 µM. Moreover, the viability in data set [1] was greater than 70%.
As to `O=C(COc1ccc(/C=C2\SC(=O)NC2=O)cc1)Nc1c(F)cc(Br)cc1F`, the GI50 was 75.2 µM with HOP-62; greater than 100 µM in the data set on PC-3; 23.1 µM in the data set on K562 [2]; 64.1 µM in [3]; greater than 100 µM in the data set on KB; 57.3 µM in the data set with MCF7. Also, in [1], the viability was greater than 70%.
Consider `O=C(COc1ccc(/C=C2\SC(=O)NC2=O)cc1)Nc1ccc(F)cc1`, for which the GI50 with HL-60 is 61.1 µM; in the data set with MOLT-4 it was 53.5 µM; in the data set with HOP-62 it was 68 µM; with PC-3, greater than 100 µM; in the data set on Jurkat, 59.9 µM; in the data set on K562 [2], 9.6 µM. Further, the concentration for 50% growth inhibition (GI50) in [3] is 56.8 µM; in the data set on KB, greater than 100 µM; with MCF7 it was 54.6 µM; with U-937, 63.9 µM. The viability in data set [1] was greater than 70%.
For the compound `O=C1NC(=O)/C(=C/c2ccc(OCC(=O)N3c4ccccc4Sc4ccccc43)cc2)S1`, the GI50 in the data set with NCI-H226 is 82.1 µM; in the data set on A549, greater than 100 µM. Besides, the viability in data set [1] was greater than 70%.
On to `Cc1ccc(NC(=O)COc2ccc(/C=C3\SC(=O)NC3=O)cc2)cc1Cl`, for which the GI50 is greater than 100 µM in the data set with HOP-62; greater than 100 µM with PC-3; 19.6 µM in the data set on K562 [2]; 71.4 µM in data set [3]; 99.6 µM with KB; 61.8 µM with MCF7. In addition, in data set [1], the viability is greater than 70%.
As to `O=C(COc1ccc(/C=C2\SC(=O)NC2=O)cc1)Nc1ccc(C(F)(F)F)cc1Cl`, the GI50 with HOP-62 is greater than 100 µM; with PC-3, greater than 100 µM; with K562 [2], 16.3 µM; in [3] it was 99.3 µM; in the data set on KB, 78.6 µM; in the data set with MCF7 it was 67.4 µM. Also, the viability in data set [1] is greater than 70%.
On to `O=C(COc1ccc(/C=C2\SC(=O)NC2=O)cc1)Nc1ccc([N+](=O)[O-])cc1`, for which the GI50 in the data set with HOP-62 was greater than 100 µM; in the data set with PC-3 it was greater than 100 µM; in the data set on K562 [2], 29.5 µM; in data set [3] it was greater than 100 µM; with KB, greater than 100 µM; with MCF7, 72.5 µM. For the same compound, the viability in data set [1] was greater than 70%.
For `CCc1ccc(CCOc2ccc(CC3SC(=O)NC3=O)cc2)nc1` (stereo unspecified) [PIOGLITAZONE], in the data set on K562 [2], the GI50 was 40.1 µM.
For the compound `Cc1cccc2sc(NC(=O)COc3ccc(/C=C4\SC(=O)NC4=O)cc3)nc12`, the GI50 is greater than 100 µM in the data set with HOP-62; greater than 100 µM in the data set on PC-3; 45.8 µM in the data set with K562 [2]; 58.7 µM in data set [3]; greater than 100 µM in the data set on KB; 61.2 µM in the data set with MCF7. Also, the viability in data set [1] was greater than 70%.

(Values after ChEMBL document CHEMBL4665832, “Benzylidene thiazolidinediones: Synthesis, in vitro investigations of antiproliferative mechanisms and in vivo efficacy determination in combination with Imatinib” (Bioorg Med Chem Lett, 2020).)
